These results are taken from article PMC2555998 (The Journal of Biological Chemistry, 2008).

Where no end group is shown, it is not given here.

The Kd is the free concentration of one partner at which half of the binding sites on the other are occupied at equilibrium, for simple one-to-one binding.

The subject of one experiment is TA-CaM. The settings on record: cited from earlier work.
For another experiment, the target named is CaM (Homo sapiens, UniProt P0DP23). The experiment in a line: Ca^2+ dissociation kinetics of CaM complexes with Cx32 peptides. It is filed as binding. The settings on record: for relative amplitude A1 (EF1) / relative amplitude A2 (EF2) / relative amplitude A3 (EF3) / relative amplitude A4 (EF4): Table 3, CaM + C-terminal peptide, n = 3 (208-226), 2 (208-227). In outline:
(§1)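 Human liver wild-type CaM and the EF-hand mutants CaM12 (D22A/D58A) and CaM34 (D95A/D131A) were expressed in E. coli and HPLC-purified, EGTA-free. In stopped flow, 90 µM quin 2 with no added Ca2+ was mixed with 3 µM CaM or CaM·peptide in 50 µM Ca2+ buffer (mixing-chamber concentrations). Buffer was 50 mM K+-PIPES pH 7.0, 100 mM KCl, 2 mM MgCl2.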

Another experiment concerns the target CaM12 (D22A/D58A CaM) (Homo sapiens, UniProt P0DP23, D23A/D59A). The experiment in a line: Ca^2+ dissociation kinetics of CaM12 complexes with Cx32 peptides. To be noted: n = 1; for k4 (EF4, C-terminal CaM lobe) / relative amplitude A3 (EF3) / relative amplitude A4 (EF4): Table 3, CaM12 + C-terminal peptide; for k4 (EF4, C-terminal CaM lobe): 21 °C. It is filed as binding. In outline:
as §1

For another experiment, the target named is CaM34 (D95A/D131A CaM) (Homo sapiens, UniProt P0DP23, D132A/D96A). The experiment in a line: Ca^2+ dissociation kinetics of CaM34 complexes with Cx32 peptides. It is filed as binding. The settings on record: Table 3, CaM34 + C-terminal peptide, n = 2; for k2 (EF2, N-terminal CaM lobe): 10 μM peptide, 21 °C, mean ± S.D.
Experiment [1] concerns the target T1, DA-CaM (Homo sapiens, UniProt P0DP23, T111C/T35C). Kind of experiment: Conformation of CaM in peptide complexes: donor quenching of DA-CaM. It is filed as binding. To be noted: 433 nM DA-CaM, 0.5 mM CaCl2; further addition of 4.4 μM peptide. The method in brief:
(§2)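 DA-CaM was made from T34C/T110C CaM randomly labeled with IAEDANS (donor) and DDP (quencher), then HPLC-fractionated into lobe-specific labeled species. Equilibrium titration used increasing peptide concentrations on a spectrofluorimeter. Donor quenching indicated CaM compactness in the complex, and Kd came from fitting the binding data.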

Another experiment deals with AEDANS-T34C/T110C-CaM (Homo sapiens, UniProt P0DP23, T111C/T35C). The experiment in a line: Equilibrium fluorescence titration of AEDANS-T34C/T110C-CaM with Cx32 208–226. It is filed as binding.
Experiment [2] concerns the target T1, DA-CaM. The experiment in a line: Equilibrium fluorescence titration of DA-CaM with Cx32 1–19. It is filed as binding. The method in brief:
as §2

Experiment [3] in a line: Ca^2+ dissociation kinetics of CaM and mutant CaMs without peptide. It is filed as binding. The settings on record: no peptide; calibration of ΔRF per site. The method in brief:
as §1

The conditions of experiment [4]: cited from earlier work.

Turning to “Cx32 216–230: peptide representing residues 216–230 of the Cx32 C-terminal tail (ACARRAQRRSNPPSR; UniProt P08034 216-230, looked up, fragment)”, in the experiment on TA-CaM (compared with 208–226 peptide), the “relative affinity for CaM, in words” value was “higher affinity than the 208–226 peptide”.
Regarding “Ac-EVVYLIIRACARRAQRRSNP-NH2 [Cx32 208–227]”, the “involvement of the N-lobe EF hand binding” value on CaM (CaM complex, 10 μM peptide) was determined as 50%. At CaM, the “relative amplitude A1 (EF1)” value worked out at 0.5, the “relative amplitude A2 (EF2)” value worked out at 1.5, the “relative amplitude A3 (EF3)” value stood at 1 and the “relative amplitude A4 (EF4)” value is reported as 1. Moreover, the “relative affinity for CaM, in words” value on CaM (compared with 208–226 peptide) is given as “higher affinity for CaM than the 208–226 peptide”. In addition, on CaM12 (D22A/D58A CaM) (10 μM peptide), the “rate constant for both C-lobe EF hands of CaM12·peptide complex” value came to 3.1 ± 0.1 s^–1 and the “k4 (EF4, C-terminal CaM lobe)” value is 3.1 ± 0.1 s⁻¹. Also, on CaM12 (D22A/D58A CaM), the “relative amplitude A3 (EF3)” value was determined as 0.5 and the “relative amplitude A4 (EF4)” value came out at 1. In addition, at CaM34 (D95A/D131A CaM), the “k2 (EF2, N-terminal CaM lobe)” value is 169 ± 5.6 s⁻¹; the “relative amplitude A1 (EF1)” value stood at 0.5; the “relative amplitude A2 (EF2)” value came out at 1.
As for EVVYLIIRACARRAQRRSN [Cx32 208–226], at CaM, the “relative amplitude A1 (EF1)” value turned out to be 1, the “relative amplitude A2 (EF2)” value is on record as 1, the “relative amplitude A3 (EF3)” value was found to be 1 and the “relative amplitude A4 (EF4)” value is listed as 1. Besides, at CaM12 (D22A/D58A CaM) (10 μM peptide), the “k4 (EF4, C-terminal CaM lobe)” value is 1.6 ± 0.1 s⁻¹. On CaM12 (D22A/D58A CaM), the “relative amplitude A3 (EF3)” value stood at 1 and the “relative amplitude A4 (EF4)” value is on record as 1. For the same substance, at CaM34 (D95A/D131A CaM), the “k2 (EF2, N-terminal CaM lobe)” value was found to be 173 ± 0.4 s⁻¹. Moreover, the “donor AEDANS fluorescence on increasing the peptide concentration” value on DA-CaM [1] is “a blue shift was seen in the donor AEDANS fluorescence”. The substance further gave a Kd at AEDANS-T34C/T110C-CaM of 3450 ± 1090 nM. In addition, the “increase in fluorescence on peptide binding (fold)” value at AEDANS-T34C/T110C-CaM (donor-only labeled probe AEDANS-T34C/T110C-CaM) turned out to be 2.5 fold.
Regarding MNWTGLYTLLSGVNRHSTA [Cx32 1–19], the Kd at DA-CaM [2] stood at 1140 ± 100 nM.
Consider calmodulin [CaM], for which, in experiment [3], the “ΔRF of two measurable (C-lobe) sites” value was determined as 0.08. Further, the “higher Ca^2+ affinity of the C-terminal lobe of apo CaM (fold)” value in experiment [4] (Ca^2+-free (apo) CaM, C-lobe vs N-lobe) is reported as “about 5 fold”. Further, the “Ca^2+ dissociation from the two N-terminal lobe sites, estimated” value in [4] (no peptide) is listed as roughly 1000 s^–1.
Take “Cx32 1–21: peptide, consisting of residues 1–21, which represents the N-terminal tail CaM-binding domain of Cx32”: the Kd at TA-CaM (TA-CaM (Lys75-modified fluorescent CaM), Ca^2+-dependent) was 27 nM.
